Laboratory results taken from ChEMBL document CHEMBL1151891, “Synthesis and anticancer activities of novel 3,5-disubstituted-1,2,4-oxadiazoles” (Bioorg Med Chem Lett, 2009).

Assays:
Assay type in all cases: functional, cell-based
HCT-116 = experiment: Anticancer activity against human HCT116 cells after 24 hrs by MTT assay; settings: HCT-116, 24 h
Outline: (§1)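 Cells maintained in RPMI-1640 with 10% heat-inactivated FBS and 1% penicillin/streptomycin. Seeded at 4.0 × 10³ cells/well for 12 h, then exposed to compounds over a 10 nM–1 mM range for 24 h. MTT added to 0.5 mg/ml final for 30 min. Cells washed twice in PBS and lysed in DMSO. Absorbance read at 570 nm; IC50 reported.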

[1] = Anticancer activity against human MDA231 cells after 24 hrs by MTT assay; settings: MDA-MB-231, 24 h; outline: as §1
DU-145 = experiment: Anticancer activity against human DU145 cells after 24 hrs by MTT assay; settings: DU-145, 24 h; outline: as §1
LNCaP = experiment: Anticancer activity against human LNCAP cells after 24 hrs by MTT assay; outline: as §1
MCF7 = experiment: Anticancer activity against human MCF7 cells after 24 hrs by MTT assay; settings: MCF7, 24 h; outline: as §1
PC-3 = experiment: Anticancer activity against human PC3 cells after 24 hrs by MTT assay; settings: PC-3, 24 h; outline: as §1
MIA PaCa-2 = experiment: Anticancer activity against human MIAPaCa2 cells after 24 hrs by MTT assay; settings: MIA PaCa-2, 24 h; outline: as §1

| IC50 (HCT-116) | IC50 (DU-145) | IC50 (LNCaP) | IC50 (MCF7) | IC50 (PC-3) | IC50 (MIA PaCa-2) | SMILES | IC50 [1] |
| --- | --- | --- | --- | --- | --- | --- | --- |
| > 1000 µM | 122 µM | 20.8 µM | 174 µM | > 1000 µM | 0.74 µM | COc1ccc(-c2noc(-c3ccc(Cl)cc3)n2)cc1OC1CCCC1 | 396 µM |
| 185 µM | 302 µM | 28.3 µM | 174 µM | > 1000 µM | 3.01 µM | COc1ccc(-c2noc(CC(C)=O)n2)cc1OC1CCCC1 | 53.3 µM |
| > 1000 µM | > 1000 µM | > 1000 µM | > 1000 µM | > 1000 µM | > 1000 µM | COc1cc(-c2noc(-c3ccncc3)n2)ccc1OCc1ccccc1 | > 1000 µM |
| 0.27 µM | 0.78 µM | 0.86 µM | 0.39 µM | 162 µM | 0.48 µM | COc1ccc(-c2noc(-c3ccc(O)cc3)n2)cc1OC1CCCC1 | 0.31 µM |
| > 1000 µM | > 1000 µM | > 1000 µM | > 1000 µM | > 1000 µM | > 1000 µM | COc1ccc(-c2noc(-c3ccccc3)n2)cc1OC1CCCC1 | > 1000 µM |
| > 1000 µM | 657 µM | 710 µM | > 1000 µM | > 1000 µM | 497 µM | c1ccc(-c2noc(-c3ccncc3)n2)cc1 | > 1000 µM |
| > 1000 µM | > 1000 µM | 23.7 µM | > 1000 µM | > 1000 µM | > 1000 µM | Fc1ccc(-c2nc(-c3ccccc3)no2)cc1 | > 1000 µM |
| > 1000 µM | > 1000 µM | > 1000 µM | > 1000 µM | > 1000 µM | 351 µM | COc1ccc(-c2noc(-c3ccc(F)cc3)n2)cc1O | > 1000 µM |
| > 1000 µM | > 1000 µM | > 1000 µM | > 1000 µM | > 1000 µM | > 1000 µM | COc1ccc(-c2noc(-c3cccnc3)n2)cc1OC1CCCC1 | > 1000 µM |
| > 1000 µM | > 1000 µM | > 1000 µM | > 1000 µM | > 1000 µM | 9.56 µM | COc1ccc(-c2noc(Cc3c[nH]c4ccccc34)n2)cc1OC1CCCC1 | > 1000 µM |
| > 1000 µM | > 1000 µM | > 1000 µM | > 1000 µM | > 1000 µM | 9.33 µM | COc1ccc(-c2noc(-c3ccncc3)n2)cc1OC1CCCC1 | 240 µM |
| 1.54 µM | 0.057 µM | 0.01 µM | 3.88 µM | > 1000 µM | 0.54 µM | COc1ccc(-c2noc(C3CCNCC3)n2)cc1OC1CCCC1 | 0.37 µM |
| 210 µM | 20.7 µM | 87.9 µM | 3.88 µM | > 1000 µM | 6.09 µM | COc1ccc(-c2noc(-c3ccc(F)cc3)n2)cc1OC1CCCC1 | 55.5 µM |
| 185 µM | 242 µM | 0.043 µM | > 1000 µM | > 1000 µM | 19.5 µM | COc1ccc(-c2noc(C3CCCN3)n2)cc1OC1CCCC1 (stereo not drawn) | 212 µM |
